Results from ChEMBL document CHEMBL4422628, “Discovery of first-in-class thiazole-based dual FFA1/PPARδ agonists as potential anti-diabetic agents” (Eur J Med Chem, 2019).

Experiments:
[1] = target: T1, Peroxisome proliferator-activated receptor delta (Homo sapiens) (UniProt Q03181); test: Transactivation of GAL4-fused human PPARdelta LBD expressed in HEK293 cells assessed as activity percentage at 10 uM after 18 hrs by luciferase reporter gene assay relative to control; assay type: cell-based
T1 sequence (whole entry): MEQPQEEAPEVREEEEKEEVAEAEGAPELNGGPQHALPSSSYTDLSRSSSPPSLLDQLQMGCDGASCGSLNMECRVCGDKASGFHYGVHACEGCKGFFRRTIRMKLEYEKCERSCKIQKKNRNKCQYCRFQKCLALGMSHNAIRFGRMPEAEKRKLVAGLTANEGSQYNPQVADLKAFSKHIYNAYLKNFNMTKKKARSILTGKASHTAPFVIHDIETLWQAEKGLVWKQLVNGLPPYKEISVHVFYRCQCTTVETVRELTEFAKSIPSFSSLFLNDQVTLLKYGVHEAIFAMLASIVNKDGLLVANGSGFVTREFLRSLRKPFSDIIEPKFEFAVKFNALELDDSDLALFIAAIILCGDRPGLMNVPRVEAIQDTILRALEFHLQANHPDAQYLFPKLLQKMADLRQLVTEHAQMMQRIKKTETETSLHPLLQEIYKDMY
Summary of the method: (§1)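 HepG2 or HEK293 cells were transfected with pBIND-PPARα, -δ or -γ (GAL4 fusion). Compounds at varying concentrations were incubated for 18 h. Cells were then lysed and firefly and renilla luciferase were read by dual-luciferase assay.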

[2] = target: T2, Peroxisome proliferator-activated receptor delta (Homo sapiens, UniProt Q03181); test: Transactivation of GAL4-fused human PPARdelta LBD expressed in HEK293 cells after 18 hrs by luciferase reporter gene assay; assay type: cell-based
T2 sequence (Q03181 whole entry): T1 sequence (whole entry)

[3] = target: T3, Free fatty acid receptor 1 (Homo sapiens, UniProt O14842); test: Agonist activity at human FFA1 receptor expressed in CHO cells by Fluo 4-AM dye based FLIPR assay; assay type: cell-based
Summary of the method: (§2)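 hFFA1-expressing CHO cells were loaded for 1 h at 37 °C with buffer containing 2.5 μg/mL Fluo 4-AM, 0.1% fatty acid-free BSA and 2.5 mmol/L probenecid. Compounds were added and calcium flux was read on FLIPR. Activity = (A–B)/(C–B)×100%, where A is the compound response, B the vehicle response and C the 10 μM γ-linolenic acid response.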

[4] = target: T3, Free fatty acid receptor 1; test: Agonist activity at human FFA1 receptor expressed in CHO cells assessed as activity percentage at 10 uM by Fluo 4-AM dye based FLIPR assay relative to control; assay type: cell-based; summary of the method: as §2
Mus musculus [5] = test: Antidiabetic activity in ob/ob mouse assessed as reduction in blood glucose AUC (0 to 120 mins) at 100 mg/kg, po administered as single dose pretreated for 30 mins followed by glucose-challenge by glucometric analysis relative to control; assay type: functional; design: scale not given: the % may be the effect or the level left
Summary of the method: (§3)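 Male ob/ob mice (six weeks old on arrival, acclimatized one week) were fasted 12 h and randomized (n = 6/group). Each received a single oral dose in 0.5% carboxymethyl cellulose vehicle, then 3 g/kg oral glucose 30 min later. Blood glucose was measured by glucometer at −30, 0, 15, 30, 60 and 120 min. Glucose AUC0-120min was calculated, mean ± SD.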

[6] = Cmax in Sprague-Dawley rat at 3 mg/kg, po by LC-MS/MS analysis; assay type: ADME, organism-based; design: dose 3 mg/kg, route oral; conditions: in vivo
[7] = Half life in Sprague-Dawley rat at 3 mg/kg, po by LC-MS/MS analysis; assay type: ADME, organism-based; conditions: in vivo
[8] = Clearance in Sprague-Dawley rat at 3 mg/kg, po by LC-MS/MS analysis; assay type: ADME, organism-based; conditions: in vivo
Mus musculus [9] = test: Antidiabetic activity in ob/ob mouse assessed as change in blood glucose AUC (0 to 120 mins) at 10 mg/kg, po administered as single dose pretreated for 30 mins followed by glucose-challenge by glucometric analysis relative to control; assay type: functional; summary of the method: as §3
[10] = target: T4, Peroxisome proliferator-activated receptor gamma (Homo sapiens, UniProt P37231); test: Transactivation of GAL4-fused human PPARgamma LBD expressed in HEK293 cells after 18 hrs by luciferase reporter gene assay; assay type: cell-based; summary of the method: as §1
T4 sequence (P37231 whole entry): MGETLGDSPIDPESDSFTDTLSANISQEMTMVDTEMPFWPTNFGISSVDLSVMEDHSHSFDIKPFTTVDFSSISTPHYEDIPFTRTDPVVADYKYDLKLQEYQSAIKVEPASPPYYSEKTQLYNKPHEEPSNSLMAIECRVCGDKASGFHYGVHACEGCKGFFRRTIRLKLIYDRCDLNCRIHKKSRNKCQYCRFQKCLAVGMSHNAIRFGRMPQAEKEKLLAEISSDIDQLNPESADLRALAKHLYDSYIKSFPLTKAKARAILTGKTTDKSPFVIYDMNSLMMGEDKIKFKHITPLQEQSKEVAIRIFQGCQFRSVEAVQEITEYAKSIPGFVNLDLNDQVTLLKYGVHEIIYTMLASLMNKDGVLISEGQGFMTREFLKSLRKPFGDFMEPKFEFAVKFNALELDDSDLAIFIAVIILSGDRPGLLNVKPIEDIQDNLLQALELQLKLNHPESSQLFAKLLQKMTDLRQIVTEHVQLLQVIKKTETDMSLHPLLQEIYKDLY

[11] = AUC (0 to 24 hrs) in Sprague-Dawley rat at 3 mg/kg, po by LC-MS/MS analysis; assay type: ADME, organism-based; design: dose 3 mg/kg, time < 24 hr, route oral; conditions: in vivo
Mus musculus [12] = test: Antidiabetic activity in ob/ob mouse assessed as reduction in blood glucose AUC (0 to 120 mins) at 30 mg/kg, po administered as single dose pretreated for 30 mins followed by glucose-challenge by glucometric analysis relative to control; assay type: functional; design: scale not given: the % may be the effect or the level left; summary of the method: as §3
Mus musculus [13] = test: Antidiabetic activity in po dosed ob/ob mouse assessed as reduction in blood glucose AUC (0 to 120 mins) administered as single dose pretreated for 30 mins followed by glucose-challenge by glucometric analysis; assay type: functional, organism-based; summary of the method: as §3
[14] = target: T5, Peroxisome proliferator-activated receptor alpha (Homo sapiens, UniProt Q07869); test: Transactivation of GAL4-fused human PPARalpha LBD expressed in HEK293 cells after 18 hrs by luciferase reporter gene assay; assay type: cell-based; summary of the method: as §1
T5 sequence (Q07869 whole entry): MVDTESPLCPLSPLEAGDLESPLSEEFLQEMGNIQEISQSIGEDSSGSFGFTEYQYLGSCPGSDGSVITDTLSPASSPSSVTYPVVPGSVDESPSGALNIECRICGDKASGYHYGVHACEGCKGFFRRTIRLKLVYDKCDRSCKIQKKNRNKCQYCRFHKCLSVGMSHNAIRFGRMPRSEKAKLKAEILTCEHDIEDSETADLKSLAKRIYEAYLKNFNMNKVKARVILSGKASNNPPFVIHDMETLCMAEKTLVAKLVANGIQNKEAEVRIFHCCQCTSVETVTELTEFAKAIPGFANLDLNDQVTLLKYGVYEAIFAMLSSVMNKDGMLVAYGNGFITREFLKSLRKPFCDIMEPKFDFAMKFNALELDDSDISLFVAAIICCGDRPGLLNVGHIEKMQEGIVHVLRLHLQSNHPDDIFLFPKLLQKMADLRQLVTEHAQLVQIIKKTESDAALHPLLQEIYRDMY

Mus musculus [15] = test: Antidiabetic activity in ob/ob mouse assessed as reduction in blood glucose AUC (0 to 120 mins) at 40 mg/kg, po administered as single dose pretreated for 30 mins followed by glucose-challenge by glucometric analysis relative to control; assay type: functional; design: scale not given: the % may be the effect or the level left; summary of the method: as §3

T3 sequence (O14842 whole entry): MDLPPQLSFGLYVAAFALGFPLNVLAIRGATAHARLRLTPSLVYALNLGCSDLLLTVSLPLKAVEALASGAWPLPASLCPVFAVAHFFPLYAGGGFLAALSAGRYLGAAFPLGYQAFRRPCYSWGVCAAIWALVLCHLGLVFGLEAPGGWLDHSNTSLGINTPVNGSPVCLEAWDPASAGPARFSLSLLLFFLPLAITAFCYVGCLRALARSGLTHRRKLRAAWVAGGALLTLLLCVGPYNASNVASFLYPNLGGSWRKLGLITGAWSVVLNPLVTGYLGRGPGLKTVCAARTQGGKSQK

SMILES	Activity [1] [%]	EC50 [2] [µM]	EC50 [3] [µM]	Activity [4] [%]	further results
Cc1sc(-c2ccccc2)nc1COc1ccc(OCC(=O)O)c(F)c1	31	> 10	> 10	37	
Cc1nc(-c2ccc(F)cc2)sc1COc1ccc(S(=O)(=O)CC(=O)O)cc1		> 10	0.253		
Cc1cc(OCc2nnc(-c3ccccc3)s2)ccc1OCC(=O)O	9	> 10	> 10	1	
Cc1nc(-c2ccccc2)oc1COc1ccc(OCC(=O)O)c(F)c1		2.66	1.35		
Cc1nc(-c2ccc(C(F)(F)F)cc2)sc1COc1ccc2c(c1)OC[C@H]2CC(=O)O		0.102	0.068		Activity (Mus musculus [5]): 10.9%; Cmax [6]: 9450 ng/mL; half-life [7]: 4.31 h; CL/F [8]: 0.279 mL/min/kg; Activity (Mus musculus [9]): 1.1%; EC50 [10]: > 10 µM; AUC(0-t) at 24 h [11]: 95600 ng·h/mL; Activity (Mus musculus [12]): 6.1%; Activity (Mus musculus [13]): Dose-dependent effect; EC50 [14]: > 10 µM
O=C(O)COc1ccc(OCc2nnc(-c3ccccc3)s2)cc1F	4	> 10	> 10	19	
O=C(O)COc1ccc(OCc2nnc(-c3ccccc3)o2)cc1F	3	> 10	> 10	6	
Cc1cc(OCc2ncc(-c3ccccc3)o2)ccc1OCC(=O)O	12	> 10	> 10	2	
Cc1cc(OCc2sc(-c3ccccc3)nc2C)ccc1OCC(=O)O		1.65	> 10	13	
[2H]C([2H])(Cc1ccc(OCc2sc(-c3ccccc3)nc2C)cc1)C(=O)O		0.972	0.59		
O=C(O)COc1ccc(OCc2csc(-c3ccccc3)n2)cc1F	20	> 10	> 10	23	
Cc1sc(-c2ccccc2)nc1CNc1ccc(OCC(=O)O)c(F)c1	12	> 10	> 10	42	
Cc1nc(-c2ccccc2)sc1COc1ccc(S(=O)(=O)CC(=O)O)cc1		> 10	0.37		
O=C(O)COc1ccc(OCc2ncc(-c3ccccc3)s2)cc1F	23	> 10	> 10	31	
Cc1cc(OCc2csc(-c3ccccc3)n2)ccc1OCC(=O)O	35	> 10	> 10	5	
Cc1nc(-c2ccccc2)sc1COc1ccc(OCC(=O)O)c(F)c1		1.32	0.374		
O=C(O)COc1ccc(OCc2nc(-c3ccccc3)cs2)cc1F	11	> 10	> 10	15	
Cc1cc(OCCCS(C)(=O)=O)cc(C)c1-c1cccc(COc2ccc3c(c2)OC[C@H]3CC(=O)O)c1					Activity (Mus musculus [15]): 15.7%
O=C(O)COc1ccc(OCc2ncc(-c3ccccc3)o2)cc1F	8	> 10	> 10	2	
COc1ccc(-c2nc(C)c(COc3ccc4c(c3)OCC4CC(=O)O)s2)cc1 (stereo not drawn)		0.92	0.156		
Cc1cccc(-c2nc(C)c(COc3ccc(OCC(=O)O)c(F)c3)s2)c1		1.16	0.247		
Cc1nc(-c2ccc(C(F)(F)F)cc2)sc1COc1ccc2c(c1)OCC2CC(=O)O (stereo not drawn)		0.175	0.113		

Continued, in another order:

Activity [1] [%]	EC50 [2] [µM]	EC50 [3] [µM]	Activity [4] [%]	SMILES	further results
	0.264	0.105		Cc1nc(-c2ccc(Cl)cc2)sc1COc1ccc2c(c1)OCC2CC(=O)O (stereo not drawn)	
	0.376	0.325		[2H]C([2H])(Cc1ccc(OCc2sc(-c3ccc(C(F)(F)F)cc3)nc2C)cc1)C(=O)O	
	0.863	0.102		Cc1nc(-c2ccccc2)sc1COc1ccc2c(c1)OCC2CC(=O)O (stereo not drawn)	
	0.315	> 10		Cc1cc(OCc2sc(-c3ccc(C(F)(F)F)cc3)nc2C)ccc1OCC(=O)O	
	0.78	0.185		Cc1nc(-c2cccc(F)c2)sc1COc1ccc(OCC(=O)O)c(F)c1	
	0.529	0.251		[2H]C([2H])(Cc1ccc(OCc2sc(-c3ccc(F)cc3)nc2C)cc1)C(=O)O	
	0.436	0.149		Cc1nc(-c2ccc(C(F)(F)F)cc2)sc1COc1ccc(OCC(=O)O)c(F)c1	
	0.306	0.079		Cc1nc(-c2ccc(F)cc2)sc1COc1ccc2c(c1)OCC2CC(=O)O (stereo not drawn)	
	0.564	0.156		Cc1ccc(-c2nc(C)c(COc3ccc(OCC(=O)O)c(F)c3)s2)cc1	
	0.218	0.094		Cc1ccc(-c2nc(C)c(COc3ccc4c(c3)OCC4CC(=O)O)s2)cc1 (stereo not drawn)	
	0.729	0.112		Cc1nc(-c2ccc(F)cc2)sc1COc1ccc(OCC(=O)O)c(F)c1	
